The results in this text go back to ChEMBL document CHEMBL1157612, “Synthesis and biological activities of 2-amino-1-arylidenamino imidazoles as orally active anticancer agents” (J Med Chem, 2010).

Structures are written as SMILES. pIC50: −log10 of the molar value. Activity calls are given as the source filed them. The rule behind the calls is not given here. Bounds are passed on as bounds.

The subject of data set [1] is NUGC-3. The data set is described as follows: Induction of microtubule arrangement aberration in human NUGC3 cells assessed as appearance of tubulin at 1 uM after 16 hrs FITC analysis. It is filed as functional, cell-based. Put shortly: (§1)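 NUGC-3 cells exposed to 1 μM for 16 h, then fixed in 4% formaldehyde 10 min and blocked with BSA. Stained with monoclonal anti-β-tubulin (1:200, 4 °C overnight) followed by FITC anti-mouse IgG (1:300, 1 h), and for DNA with Hoechst 33258 (1 μg/mL in 0.1% Triton X-100, 5 min). Imaged by confocal laser-scanning microscopy. DMSO vehicle control included.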

For data set [2], the system named is NUGC-3. In words: Induction of apoptosis in human NUGC3 cells assessed as DNA fragmentation at 1 uM after 16 hrs by Hoechst 33258 staining-based confocal laser-scanning microscopy. In kind it is functional, cell-based. Summed up:
as §1

Data set [3] deals with MKN-45. The data set is described as follows: Ex vivo antiproliferative activity against human MKN45 cells xenografted in nude mouse assessed as BrdU incorporation into DNA after 96 hrs by immunostaining. In kind it is functional, cell-based. Summed up:
(§2)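 MKN-45 or SW-480 cells (1 × 10^6) grown subcutaneously in nude mice to ~1 cm3; tumors cut into 1–2 mm pieces and histocultured on gelatin gels in MEM/DMEM with 10% FBS at 37 °C. After 3 days, exposed 96 h to 0.0001–10 μg/mL, then 40 μM BrdU for 48 h. Fixed, paraffin-sectioned, BrdU-immunostained with hematoxylin counterstain. Labeling index = BrdU-positive/total tumor cells; IC50 taken as concentration halving LI.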
(In xenograft studies the graft and the host belong to different species.)

The test system of data set [4] is SW480. The data set is described as follows: Ex vivo antiproliferative activity against human SW480 cells xenografted in nude mouse assessed as BrdU incorporation into DNA after 96 hrs by immunostaining. It is filed as functional, cell-based. Summed up: as §2
The subject of data set [5] is MKN-45. In words: Ex vivo antiproliferative activity against human MKN45 cells xenografted in nude mouse assessed as drug concentration reducing 50% of BrdU labeling index after 96 hrs by immunostaining. The note with it: MKN-45, 96 h. In kind it is functional, cell-based. Put shortly: as §2
In data set [6] the test system is P388. The data set is described as follows: Anticancer activity against mouse P388 cells xenografted in po dosed DBA/2J mouse assessed as increase in mouse life span administered daily for 9 consecutive days. It is filed as functional, organism-based. Put shortly:
(§3)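 Female DBA/2J mice, 5 weeks old, inoculated iv with 1 × 10^6 P388 cells each; dosing began one day later, 7–8 mice per group. Compound in DMSO diluted into 0.5% carboxymethyl cellulose (final DMSO <0.5%). Regimens: iv 2.5 or 7.5 (mg/kg)/day for 4 days; po gavage (0.1 mL) 25–200 (mg/kg)/day for 9 days. Vehicle-only controls. Survival checked twice daily; increase in life span computed from median survival time normalized to controls.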

Data set [7] deals with P388. The data set is described as follows: Anticancer activity against mouse P388 cells xenografted in iv dosed DBA/2J mouse assessed as increase in mouse life span administered daily for 4 consecutive. It is filed as functional, organism-based. Summed up:
as §3

The test system of data set [8] is Mus musculus. In words: Toxicity in DBA/2J mouse xenografted with mouse P388 cells assessed as body weight loss at 25 to 200 mg/kg, po administered daily for 9 consecutive days. Details: dose 25-200 mg/kg, route oral. The note with it: in vivo. In kind it is organism-based.
Data set [9] concerns Mus musculus. The data set is described as follows: Toxicity in DBA/2J mouse xenografted with mouse P388 cells assessed as body weight loss at 2.5 to 7.5 mg/kg, iv administered daily for 4 consecutive days. It is filed as organism-based. Details: dose 2.5-7.5 mg/kg, route intravenous. The note with it: in vivo.
For data set [10], the system named is P388. In words: Anticancer activity against mouse P388 cells xenografted in DBA/2J mouse assessed as increase in mouse life span at 25 mg/kg, po administered daily for 9 consecutive days. It is filed as functional. Put shortly:
(§4)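 Female DBA/2J mice, 5 weeks old, each given 1 × 10^6 P388 cells iv. Oral dosing by gavage (0.1 mL) started one day after inoculation. Compound was dissolved in DMSO and diluted in 0.5% carboxymethyl cellulose (final DMSO <0.5%). Groups of 7–8 mice; vehicle-only controls. Survival checked twice daily. Result is percentage increase in median survival time relative to the control group.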

Data set [11] has as its system P388. In words: Anticancer activity against mouse P388 cells xenografted in DBA/2J mouse assessed as increase in mouse life span at 100 mg/kg, po administered daily for 9 consecutive days. It is filed as functional. Put shortly:
as §4

Data set [12] concerns P388. The data set is described as follows: Anticancer activity against mouse P388 cells xenografted in DBA/2J mouse assessed as increase in mouse life span at 200 mg/kg, po administered daily for 9 consecutive days. It is filed as functional. Summed up:
as §4

The subject of data set [13] is P388. The data set is described as follows: Anticancer activity against mouse P388 cells xenografted in DBA/2J mouse assessed as increase in mouse life span at 2.5 mg/kg, iv administered daily for 4 consecutive days. In kind it is functional. Summed up: (§5)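 Female DBA/2J mice, 5 weeks old, each inoculated iv with 1 × 10^6 P388 cells (grown in RPMI 1640 with nonessential amino acids, 50 μM 2-mercaptoethanol, 10% FBS). Compound was given iv starting one day after inoculation. Groups of 7–8 mice plus vehicle controls, monitored twice daily. Percentage increase in life span calculated from median survival time, normalised to controls.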

Data set [14] has as its system NUGC-3. The data set is described as follows: Anticancer activity against human NUGC3 cells after 72 hrs by MTS/PMS assay. It is filed as functional, cell-based. As to conditions: NUGC-3, 72 h. Summed up: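 NUGC-3 gastric cancer cells seeded 4500/well, grown 24 h at 37 °C, 5% CO2, then exposed 72 h to a concentration series, duplicate wells per concentration, final DMSO ≤0.3%. Controls were actinomycin D 10 nM and 0.3% DMSO vehicle. Viability read colorimetrically by MTS/PMS. IC50 is the concentration giving 50% growth inhibition, reported as mean of triplicate wells from at least three experiments.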

Data set [15] deals with NUGC-3. The data set is described as follows: Induction of apoptosis in human NUGC3 cells assessed as DNA fragmentation at 100 nM by ethidium bromide staining-based agarose gel electrophoresis. In kind it is functional, cell-based.
Data set [16] can be described thus: Inhibition of bovine brain tubulin polymerization by turbidity assay. On the set-up: species or system Bos taurus.
The species named for data set [17] is Bos taurus. In words: Displacement of [3H]colchicine from bovine brain tubulin at 25 uM after 1 hr by scintillation counting.
The species entered for data set [18] is Bos taurus. In words: Displacement of [3H]colchicine from bovine brain tubulin after 1 hr by scintillation counting. A general note: In a radioligand displacement assay an active substance lowers the binding of a labelled ligand.
In data set [19] the test system is P388. In words: Anticancer activity against mouse P388 cells xenografted in DBA/2J mouse assessed as increase in mouse life span at 7.5 mg/kg, iv administered daily for 4 consecutive days. In kind it is functional. Put shortly:
as §5

Data set [20] relates to MKN-45. The data set is described as follows: Ex vivo antiproliferative activity against human MKN45 cells xenografted in nude mouse assessed as BrdU incorporation into DNA at 10 ug/mL after 96 hrs by immunostaining. In kind it is functional, cell-based. Summed up:
as §2

Data set [21] has as its system SW480. The data set is described as follows: Ex vivo antiproliferative activity against human SW480 cells xenografted in nude mouse assessed as BrdU incorporation into DNA at 10 ug/mL after 96 hrs by immunostaining. In kind it is functional, cell-based. Put shortly:
as §2

In data set [22] the test system is MKN-45. In words: Ex vivo apoptotic activity in human MKN45 cells xenografted in nude mouse assessed as DNA fragmentation at 10 ug/mL after 96 hrs by immunostaining. It is filed as functional, cell-based.

By pIC50 is commonly meant the IC50 on a negative log10 scale, so that one unit is a factor of ten. For `Nc1nc(-c2ccccc2)cn1/N=C/c1ccc(Cl)cc1`, the outcome with NUGC-3 [1], in the data set with NUGC-3 [2], with NUGC-3 [15] and in the data set filed under Bos taurus [17] was Active. Moreover, the Activity entry is “Dose-dependent effect” with MKN-45 [3]; “Dose-dependent effect” with SW480 [4]; “Dose-dependent effect” with P388 [6]; “Dose-dependent effect” in the data set on P388 [7]; “Non-toxic” with Mus musculus [8]; “Non-toxic” with Mus musculus [9]. Moreover, the Activity is 14% in the data set on P388 [10]; 71% with P388 [11]; 114% in the data set with P388 [12]; 17% in the data set on P388 [13]; “Dose-dependent effect” in the data set filed under Bos taurus [18]; 100% in the data set on P388 [19]. In addition, the negative logarithm of the IC50 (pIC50) in the data set on MKN-45 [5] was 4.89; in the data set on NUGC-3 [14], 7.22; in data set [16], 5.58.
Compound `Nc1nc(-c2cccs2)cn1/N=C/c1ccc(Cl)cc1` showed a pIC50 in the data set on NUGC-3 [14] of 7.10.
Compound `COc1cc2c(c(OC)c1OC)-c1ccc(OC)c(=O)cc1[C@@H](NC(C)=O)CC2` [COLCHICINE] had a negative-log IC50 (pIC50) with NUGC-3 [14] of 8.00.
Same read-out and setting: under `Cc1ccsc1/C=N/n1cc(-c2ccccc2)nc1N` stands 6.04.
Still for that read-out and setting: then `COc1ccccc1-c1cn(/N=C/c2ccc(Cl)cc2)c(N)n1`, with 5.28.
Turning to `Nc1nc(-c2ccccc2)cn1/N=C/c1ccccc1Cl`, the pIC50 in the data set on NUGC-3 [14] is 5.40.
Compound `Nc1nc(-c2ccccc2)cn1/N=C/c1ccc(Br)cc1` showed a pIC50 in the data set with NUGC-3 [14] of 6.24.
Same read-out and setting: then `Nc1nc(-c2ccccc2)cn1/N=C/c1ccc(Cl)c(Cl)c1`, with 6.13.
For `Nc1nc(-c2ccccc2)cn1/N=C/c1ccc(F)cc1`, the result in the data set with MKN-45 [20], in the data set with SW480 [21] and in the data set with MKN-45 [22] was Active. Further, the values for the pIC50 with MKN-45 [5] and in the data set with NUGC-3 [14] were 4.47 and 7.30, respectively. In the data set with P388 [12], the Activity is 110%.
For the compound `Nc1nc(-c2cccnc2)cn1/N=C/c1ccc(Cl)cc1`, the pIC50 in the data set with NUGC-3 [14] is 6.64; in [16] it was 6.57. Besides, the result in the data set on NUGC-3 [15] and in the data set listed under Bos taurus [17] was Active. The Activity result in the data set filed under Bos taurus [18] was “Dose-dependent effect”.
On to `Nc1nc(-c2nccs2)cn1/N=C/c1ccc(Cl)cc1`, for which the negative-log IC50 (pIC50) with NUGC-3 [14] is 6.29.
In the data set on NUGC-3 [14], `Nc1nc(-c2ccc(-c3ccccc3)cc2)cn1/N=C/c1ccc(Cl)cc1` had a negative-log IC50 (pIC50) of under 5.00.
`Nc1nc(-c2ccccc2)c(-c2ccccc2)n1/N=C/c1ccc(Cl)cc1` had a pIC50 in the data set on NUGC-3 [14] of under 5.00.
Compound `Nc1nc(-c2ccc(Cl)s2)cn1/N=C/c1ccc(Cl)cc1` gave a negative logarithm of the IC50 (pIC50) in the data set on NUGC-3 [14] of 5.48.
The compound `Nc1nc(-c2cccnc2)cn1/N=C/c1ccc(F)cc1` showed a pIC50 in the data set with NUGC-3 [14] of 7.22.
The compound `Nc1nc(-c2ccccc2)cn1/N=C/c1ccc(C(F)(F)F)cc1` gave a pIC50 in the data set with NUGC-3 [14] of 5.24.
Take `Nc1nc(-c2ccccc2)cn1/N=C/c1ccnc2ccccc12`: the pIC50 with NUGC-3 [14] is under 5.00.
The compound `Nc1nc(-c2ccccn2)cn1/N=C/c1ccc(Cl)cc1` showed a pIC50 in the data set with NUGC-3 [14] of 6.51.
`Nc1nc(-c2ccsc2)cn1/N=C/c1ccc(Cl)cc1` showed a pIC50 in the data set on NUGC-3 [14] of 7.30.
`Nc1nc(-c2ccccc2)cn1/N=C/c1ccccc1` showed a negative-log IC50 (pIC50) in the data set with NUGC-3 [14] of 6.08.
Consider `Nc1nc(-c2ccccc2)cn1/N=C/c1cccc(Cl)c1Cl`, for which the pIC50 with NUGC-3 [14] was 5.29.
